From ChEMBL document CHEMBL3994667, “Small Molecule Lysyl Oxidase-like 2 (LOXL2) Inhibitors: The Identification of an Inhibitor Selective for LOXL2 over LOX” (ACS Med Chem Lett, 2017)

What was measured:
Lysyl oxidase homolog 3 = molecular target: T1, Lysyl oxidase homolog 3 (Homo sapiens, UniProt P58215); test: Inhibition of recombinant human C-terminal His10-tagged LOXL3 (1 to 753 residues) assessed as reduction in H2O2 production using DAP as substrate preincubated for 2 hrs followed by substrate addition measured every 2 minutes for 50 minutes by Amplex red dye based fluorescence assay
T1 sequence (P58215 whole entry): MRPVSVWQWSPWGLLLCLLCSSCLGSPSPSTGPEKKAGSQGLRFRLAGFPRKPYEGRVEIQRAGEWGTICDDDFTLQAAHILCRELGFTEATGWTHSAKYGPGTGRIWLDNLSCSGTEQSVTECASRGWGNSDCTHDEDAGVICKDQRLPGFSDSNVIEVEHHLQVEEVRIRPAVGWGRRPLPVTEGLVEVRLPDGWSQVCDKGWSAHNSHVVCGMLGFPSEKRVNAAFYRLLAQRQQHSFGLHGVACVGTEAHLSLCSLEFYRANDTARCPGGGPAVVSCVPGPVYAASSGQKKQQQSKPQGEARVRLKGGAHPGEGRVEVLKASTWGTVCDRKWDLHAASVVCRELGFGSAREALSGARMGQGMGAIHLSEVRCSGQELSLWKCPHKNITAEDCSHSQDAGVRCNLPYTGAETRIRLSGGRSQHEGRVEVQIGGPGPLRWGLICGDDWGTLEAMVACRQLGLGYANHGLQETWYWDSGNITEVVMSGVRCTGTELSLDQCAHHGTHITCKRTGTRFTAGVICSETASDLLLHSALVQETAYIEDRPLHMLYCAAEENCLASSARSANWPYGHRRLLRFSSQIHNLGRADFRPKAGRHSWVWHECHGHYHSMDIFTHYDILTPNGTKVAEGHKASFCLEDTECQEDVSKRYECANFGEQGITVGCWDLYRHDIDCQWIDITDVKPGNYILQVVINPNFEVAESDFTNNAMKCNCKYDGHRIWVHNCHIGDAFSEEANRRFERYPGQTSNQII

Protein-lysine 6-oxidase = molecular target: T2, Protein-lysine 6-oxidase (Homo sapiens, UniProt P28300); test: Inhibition of full length recombinant human LOX expressed in HEK cells assessed as reduction in H2O2 production using DAP as substrate preincubated for 2 hrs followed by substrate addition measured every 2 minutes for 50 minutes in presence of BSA by Amplex red dye based fluorescence assay
T2 sequence (P28300 whole entry): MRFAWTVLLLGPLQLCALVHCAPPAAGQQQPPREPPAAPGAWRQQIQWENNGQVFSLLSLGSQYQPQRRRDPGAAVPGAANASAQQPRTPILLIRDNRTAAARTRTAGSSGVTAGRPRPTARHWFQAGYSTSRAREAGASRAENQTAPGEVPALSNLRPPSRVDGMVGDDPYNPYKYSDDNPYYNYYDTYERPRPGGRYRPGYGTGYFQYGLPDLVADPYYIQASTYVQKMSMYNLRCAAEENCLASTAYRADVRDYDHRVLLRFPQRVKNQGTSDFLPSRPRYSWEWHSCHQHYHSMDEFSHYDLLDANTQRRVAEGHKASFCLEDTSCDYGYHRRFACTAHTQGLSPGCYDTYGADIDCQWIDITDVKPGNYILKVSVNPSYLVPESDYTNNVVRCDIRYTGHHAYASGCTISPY
Summary of the method: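 Enzyme source: serum-free conditioned media from HEK cells stably expressing human LOX, with BSA added to give measurable activity. Activity is measured as H2O2 from oxidative deamination of 1,5-diaminopentane (DAP), read by Amplex Red. IC50 is given as geometric mean x/÷ geometric standard deviation, with N-values reported.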

Lysyl oxidase homolog 2 [1] = molecular target: T3, Lysyl oxidase homolog 2 (Homo sapiens, UniProt Q9Y4K0); test: Inhibition of full length recombinant human LOXL2 expressed in CHO cells spiked into human whole blood assessed as reduction in H2O2 production using DAP as substrate preincubated for 2 followed by substrate addition measured every 90 secs for 45 mins by Amplex red dye based fluorescence assay; format: cell-based
T3 sequence (Q9Y4K0 whole entry): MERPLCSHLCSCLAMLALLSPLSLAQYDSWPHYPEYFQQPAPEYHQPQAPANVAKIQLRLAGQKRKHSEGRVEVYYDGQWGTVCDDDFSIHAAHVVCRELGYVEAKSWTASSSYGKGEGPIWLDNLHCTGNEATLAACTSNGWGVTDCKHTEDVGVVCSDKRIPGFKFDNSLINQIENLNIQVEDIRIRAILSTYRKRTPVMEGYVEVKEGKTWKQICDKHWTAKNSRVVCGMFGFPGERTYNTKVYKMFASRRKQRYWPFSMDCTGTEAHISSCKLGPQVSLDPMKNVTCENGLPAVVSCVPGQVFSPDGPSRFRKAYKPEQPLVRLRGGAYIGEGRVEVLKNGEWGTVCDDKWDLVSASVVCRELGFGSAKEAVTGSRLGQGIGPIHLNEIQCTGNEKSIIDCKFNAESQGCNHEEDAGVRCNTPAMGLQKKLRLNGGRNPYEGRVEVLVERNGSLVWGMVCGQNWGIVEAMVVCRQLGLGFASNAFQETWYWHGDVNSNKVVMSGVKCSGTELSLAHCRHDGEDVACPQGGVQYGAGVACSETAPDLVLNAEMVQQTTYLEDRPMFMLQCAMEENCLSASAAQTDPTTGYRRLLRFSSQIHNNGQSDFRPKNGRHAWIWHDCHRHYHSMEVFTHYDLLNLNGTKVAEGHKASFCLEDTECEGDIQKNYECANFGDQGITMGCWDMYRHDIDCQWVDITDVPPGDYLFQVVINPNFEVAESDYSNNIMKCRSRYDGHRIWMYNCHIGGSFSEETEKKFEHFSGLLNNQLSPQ
Summary of the method: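 Human recombinant LOXL2 spiked into human whole blood. Oxidative deamination of 1,5-diaminopentane measured as H2O2 with Amplex Red. IC50 expressed as geometric mean x/÷ geometric SD with N.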

Lysyl oxidase homolog 2 [2] = molecular target: T3, Lysyl oxidase homolog 2; test: Inhibition of full length recombinant human LOXL2 expressed in CHO cells assessed as reduction in H2O2 production using DAP as substrate preincubated for 2 hrs followed by substrate addition measured every 2 minutes for 50 minutes in presence of BSA by Amplex red dye based fluorescence assay
Summary of the method: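 Serum-free concentrated conditioned medium from CHO cells stably expressing human LOXL2, supplemented with BSA. Compounds preincubated for 2 h (the screening preincubation time). Substrate was 1,5-diaminopentane, and the H2O2 formed was detected with Amplex Red. IC50 given as geometric mean x/÷ geometric SD over N determinations.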

In the case of NCc1ccnc(Cl)c1, the IC50 (Lysyl oxidase homolog 3) is reported as 214 nM, the IC50 (Protein-lysine 6-oxidase) is reported as 5910 nM and the IC50 (Lysyl oxidase homolog 2 [1]) is reported as 1450 nM. It also gave an IC50 (Lysyl oxidase homolog 2 [2]) of 190 nM.
